How the values were obtained:
Brain = assay: Drug uptake in iv dosed baboon brain measured over 15 to 90 mins by PET image analysis; format: ADME, organism-based; conditions: papio anubis, in vivo
In short: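 Baboon PET after i.v. radiolabelled drug, with images acquired for 90 min. Dose-corrected coronal images were summed over 15–90 min. Time-activity curves came from manually drawn regions of interest.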

Spleen [1] = assay: Drug uptake in mouse spleen measured at 20 mins; format: ADME, tissue-based; conditions: in vivo
In short: (§1)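 Healthy mice were injected with [11C]-labelled tracer. Tissue radioactivity was measured at 20, 40 and 60 min post-injection and expressed as % injected dose/gram. Values are mean ± SD of three animals.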

Kidney [2] = assay: Drug uptake in mouse kidney measured at 40 mins; format: ADME, tissue-based; conditions: in vivo; in short: as §1
Lung [3] = assay: Drug uptake in mouse lung measured at 40 mins; format: ADME, tissue-based; conditions: in vivo; in short: as §1
[4] = Drug uptake in iv dosed baboon lung measured over 90 mins by PET image analysis; format: ADME, organism-based; conditions: papio anubis, in vivo, 1.5 h
In short: (§2)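 Dynamic PET scan of baboons over 90 min after i.v. [11C]-labelled radiotracer. Peripheral organ time-activity curves were derived from regions of interest drawn manually on the images.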

[5] = Drug uptake in iv dosed baboon heart measured over 90 mins by PET image analysis; format: ADME, organism-based; conditions: papio anubis, in vivo, 1.5 h; in short: as §2
[6] = Drug uptake in iv dosed baboon blood measured over 90 mins by PET image analysis; format: ADME, organism-based; conditions: papio anubis, in vivo, 1.5 h; in short: as §2
Spleen [7] = assay: Drug uptake in mouse spleen measured at 40 mins; format: ADME, tissue-based; conditions: in vivo; in short: as §1
Lung [8] = assay: Drug uptake in mouse lung measured at 60 mins; format: ADME, tissue-based; conditions: in vivo, 1 h; in short: as §1
Liver [9] = assay: Drug uptake in mouse liver measured at 40 mins; format: ADME, tissue-based; conditions: in vivo; in short: as §1
Spleen [10] = assay: Drug uptake in mouse spleen measured at 60 mins; format: ADME, tissue-based; conditions: in vivo, 1 h; in short: as §1
Kidney [11] = assay: Drug uptake in mouse kidney measured at 60 mins; format: ADME, tissue-based; conditions: in vivo, 1 h; in short: as §1
Blood [12] = assay: Drug uptake in mouse blood measured at 60 mins; format: ADME, tissue-based; conditions: 1 h; in short: as §1
[13] = Drug uptake in iv dosed baboon liver measured over 90 mins by PET image analysis; format: ADME, organism-based; conditions: papio anubis, in vivo, 1.5 h; in short: as §2
[14] = Drug uptake in iv dosed baboon spleen measured over 90 mins by PET image analysis; format: ADME, organism-based; conditions: papio anubis, in vivo, 1.5 h; in short: as §2
[15] = Drug uptake in iv dosed baboon kidney measured over 90 mins by PET image analysis; format: ADME, organism-based; conditions: papio anubis, in vivo, 1.5 h; in short: as §2
[16] = Drug uptake in iv dosed baboon gallbladder measured over 90 to 120 mins by PET image analysis; format: ADME, organism-based, Gall bladder; conditions: papio anubis, in vivo
Blood [17] = assay: Drug uptake in mouse blood measured at 20 mins; format: ADME, tissue-based; in short: as §1
Blood [18] = assay: Drug uptake in mouse blood measured at 40 mins; format: ADME, tissue-based; in short: as §1
Spleen [19] = assay: Drug uptake in mouse spleen pretreated with unlabelled compound for 1 hr followed by radiolabeled compound treatment measured after 20 mins by PET image analysis; format: ADME, tissue-based; conditions: in vivo
In short: (§3)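 Mice received a 200 mg/kg predose of unlabelled compound 1 h before [11C]-tracer injection. Tissue radioactivity was read 20 min after the tracer and given as % injected dose/gram, mean ± SD of three animals.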

Kidney [20] = assay: Drug uptake in mouse kidney measured at 20 mins; format: ADME, tissue-based; conditions: in vivo; in short: as §1
Liver [21] = assay: Drug uptake in mouse liver measured at 60 mins; format: ADME, tissue-based; conditions: in vivo, 1 h; in short: as §1
Lung [22] = assay: Drug uptake in mouse lung measured at 20 mins; format: ADME, tissue-based; conditions: in vivo; in short: as §1
Lung [23] = assay: Drug uptake in mouse lung pretreated with unlabelled compound for 1 hr followed by radiolabeled compound treatment measured after 20 mins by PET image analysis; format: ADME, tissue-based; conditions: in vivo; in short: as §3
[24] = Plasma protein binding in baboon after 10 mins; format: ADME, cell-free; conditions: papio anubis
[25] = Octanol-phosphate buffer partition coefficient, log D of the compound at pH 7.4; format: physicochemical; conditions: octanol/water
In short: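 Partitioning between octanol and pH 7.4 phosphate buffer, with the carbon-11 radiolabel used to report drug concentration in each phase.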

[26] = system: Mycobacterium tuberculosis; assay: Binding affinity to Mycobacterium tuberculosis InhA:NAD+ complex expressed in Escherichia coli BL21(DE3)pLysS assessed as residence time
[27] = system: Mycobacterium tuberculosis; assay: Binding affinity to Mycobacterium tuberculosis InhA assessed as residence time

With `CCCCCCc1ccc(Oc2ccccc2[11C]#N)c(O)c1` as the molecule, how does the Drug uptake (Brain) read?
The Drug uptake was “Active”.

With `CCCCCCc1ccc(Oc2ccccc2[11CH3])c(O)c1` as the molecule, how does the Drug uptake (Spleen [1]) read?
Its Drug uptake is 1.82 %ID/cc.

What about the Drug uptake (Kidney [2]) of the same molecule?
Its Drug uptake is 1.45 %ID/cc.

What about the Drug uptake (Lung [3]) of the same molecule?
Its Drug uptake is 1.26 %ID/cc.

And the Drug uptake [4]?
Its Drug uptake is “Not Active”.

What about the Drug uptake [5] of the same molecule?
Its Drug uptake is “Not Active”.

What about the Drug uptake [6] of the same molecule?
Its Drug uptake is “Not Active”.

And the Drug uptake (Spleen [7])?
The Drug uptake was 0.93 %ID/cc.

What about the Drug uptake (Lung [8]) of the same molecule?
Its Drug uptake is 1.35 %ID/cc.

And the Drug uptake (Liver [9])?
Its Drug uptake is 15.7 %ID/cc.

And the Drug uptake (Spleen [10])?
The Drug uptake was 0.21 %ID/cc.

And the Drug uptake (Kidney [11])?
Its Drug uptake is 0.31 %ID/cc.

What about the Drug uptake (Blood [12]) of the same molecule?
The Drug uptake was 0.55 %ID/cc.

And the Drug uptake [13]?
The Drug uptake was “Active”.

And the Drug uptake [14]?
The Drug uptake was “Active”.

And the Drug uptake [15]?
Its Drug uptake is “Active”.

And the Drug uptake [16]?
Its Drug uptake is “Active”.

And the Drug uptake (Blood [17])?
Its Drug uptake is 1.7 %ID/cc.

And the Drug uptake (Blood [18])?
Its Drug uptake is 1.46 %ID/cc.

And the Drug uptake (Spleen [19])?
The Drug uptake was “Active”.

And the Drug uptake (Kidney [20])?
Its Drug uptake is 2.21 %ID/cc.

What about the Drug uptake (Liver [21]) of the same molecule?
Its Drug uptake is 14.09 %ID/cc.

What about the Drug uptake (Lung [22]) of the same molecule?
The Drug uptake was 1.36 %ID/cc.

And the Drug uptake (Brain)?
The Drug uptake was “Active”.

What about the Drug uptake (Lung [23]) of the same molecule?
The Drug uptake was “Active”.

Which results are given for `CCCCCCc1ccc(Oc2ccccc2C)c(O)c1`?
PPB [24]: 99.76%; logD [25]: 3.65; TIME [26]: 0.4 h

With `NC(=O)C1=CN([C@@H]2O[C@H](COP(=O)(O)OP(=O)(O)OC[C@H]3O[C@@H](n4cnc5c(N)ncnc54)[C@H](O)[C@@H]3O)[C@@H](O)[C@H]2O)C=C[C@@H]1C(=O)c1ccncc1` as the molecule, how does the TIME [27] read?
The TIME was 1 h.
